Data: ChEMBL document CHEMBL1154235, “Rational design and semisynthesis of betulinic acid analogues as potent topoisomerase inhibitors” (J Nat Prod, 2009)

Key:
MDA-MB-468 = experiment: Cytotoxicity against human MDA-MB-468 cells assessed as cell growth at 10 uM; type: functional; conditions: read-out: Activity
Method in brief: (§1)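 Single-dose screen at 10 µM against the 60 human cell line panel, run by the NCI Developmental Therapeutics Program and scored as cell growth.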

[1] = Cytotoxicity against human Hs 578T cells assessed as cell growth at 10 uM; type: functional; conditions: read-out: Activity; method in brief: as §1
TK-10 = experiment: Cytotoxicity against human TK10 cells assessed as cell growth at 10 uM; type: functional; conditions: read-out: Activity
HOP-92 = experiment: Cytotoxicity against human HOP92 cells assessed as cell growth at 10 uM; type: functional; conditions: read-out: Activity; method in brief: as §1
SNB-75 = experiment: Cytotoxicity against human SNB75 cells assessed as cell growth at 10 uM; type: functional; conditions: read-out: Activity
T47D = experiment: Cytotoxicity against human T47D cells assessed as cell growth at 10 uM; type: functional; conditions: read-out: Activity
COLO 205 = experiment: Cytotoxicity against human COLO205 cells assessed as cell growth at 10 uM; type: functional; conditions: read-out: Activity; method in brief: as §1
HCC 2998 = experiment: Cytotoxicity against human HCC2998 cells assessed as cell growth at 10 uM; type: functional; conditions: read-out: Activity; method in brief: as §1
HT-29 = experiment: Cytotoxicity against human HT-29 cells assessed as cell growth at 10 uM; type: functional; conditions: read-out: Activity; method in brief: as §1
MDA-MB-231 [2] = experiment: Antiproliferative activity against human MDA-MB-231 cells after 3 days by MTT assay; type: functional, cell-based; conditions: MDA-MB-231, 72 h
Method in brief: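 MDA-MB-231 cells kept in RPMI 1640 with 10% heat-inactivated FBS and 25 mM HEPES at 37 °C in 5% CO2. Plated at about 15 000/well and preincubated 1 day, then exposed to compound for 3 days at 37 °C, with doses in triplicate. MTT added for 4 h, formazan dissolved in detergent overnight at room temperature in the dark, OD read at 580 nm against a cell-free blank. Cell numbers from a calibration curve; IC50 from dose-response curves.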

HOP-62 = experiment: Cytotoxicity against human HOP62 cells assessed as cell growth at 10 uM; type: functional; conditions: read-out: Activity; method in brief: as §1
K562 = experiment: Cytotoxicity against human K562 cells assessed as cell growth at 10 uM; type: functional; conditions: read-out: Activity; method in brief: as §1
HL-60(TB) = experiment: Cytotoxicity against human HL-60(TB) cells assessed as cell growth at 10 uM; type: functional; conditions: read-out: Activity
Method in brief: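 Single-dose screen run externally by the NCI Developmental Therapeutics Program across its 60 human tumour cell line panel. Compound tested at 10 µM.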

OVCAR-3 = experiment: Cytotoxicity against human OVCAR-3 cells assessed as cell growth at 10 uM; type: functional; conditions: read-out: Activity; method in brief: as §1
SW-620 = experiment: Cytotoxicity against human SW620 cells assessed as cell growth at 10 uM; type: functional; conditions: read-out: Activity
HCT-116 = experiment: Antiproliferative activity against human HCT116 cells after 3 days by XTT assay; type: functional, cell-based; conditions: HCT-116, 72 h
Method in brief: (§2)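 Cells plated at 4000/well and grown 1 day at 37 °C, then exposed to a range of drug concentrations for 3 more days. Read-out by XTT tetrazolium reduction on a plate reader. Each concentration run in triplicate. IC50 taken from a linear-quadratic fit. Assays repeated two or three times and reported as mean ± SE. HCT-116 kept in modified McCoy's 5a and SW948 in Leibovitz's L-15, each with 10% heat-inactivated FBS and 2 mM L-glutamine.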

EKVX = experiment: Cytotoxicity against human EKVX cells assessed as cell growth at 10 uM; type: functional; conditions: read-out: Activity; method in brief: as §1
OVCAR-8 = experiment: Cytotoxicity against human OVCAR8 cells assessed as cell growth at 10 uM; type: functional; conditions: read-out: Activity; method in brief: as §1
NCI-H23 = experiment: Cytotoxicity against human NCI-H23 cells assessed as cell growth at 10 uM; type: functional; conditions: read-out: Activity; method in brief: as §1
OVCAR-5 = experiment: Cytotoxicity against human OVCAR5 cells assessed as cell growth at 10 uM; type: functional; conditions: read-out: Activity; method in brief: as §1
BT-549 = experiment: Cytotoxicity against human BT549 cells assessed as cell growth at 10 uM; type: functional; conditions: read-out: Activity; method in brief: as §1
M14 = experiment: Cytotoxicity against human M14 cells assessed as cell growth at 10 uM; type: functional; conditions: read-out: Activity; method in brief: as §1
SF-539 = experiment: Cytotoxicity against human SF539 cells assessed as cell growth at 10 uM; type: functional; conditions: read-out: Activity; method in brief: as §1
MDA-MB-231 [3] = experiment: Cytotoxicity against human MDA-MB-231 cells assessed as cell growth at 10 uM; type: functional; conditions: read-out: Activity; method in brief: as §1
KM12 = experiment: Cytotoxicity against human KM12 cells assessed as cell growth at 10 uM; type: functional; conditions: read-out: Activity; method in brief: as §1
A549 = experiment: Cytotoxicity against human A549 cells assessed as cell growth at 10 uM; type: functional; conditions: read-out: Activity; method in brief: as §1
LOX IMVI = experiment: Cytotoxicity against human LOXIMVI cells assessed as cell growth at 10 uM; type: functional; conditions: read-out: Activity; method in brief: as §1
DU-145 = experiment: Cytotoxicity against human DU145 cells assessed as cell growth at 10 uM; type: functional; conditions: read-out: Activity; method in brief: as §1
NCI-H226 = experiment: Cytotoxicity against human NCI-H226 cells assessed as cell growth at 10 uM; type: functional; conditions: read-out: Activity; method in brief: as §1
NCI-H460 = experiment: Cytotoxicity against human NCI-H460 cells assessed as cell growth at 10 uM; type: functional; conditions: read-out: Activity; method in brief: as §1
SNB-19 = experiment: Cytotoxicity against human SNB19 cells assessed as cell growth at 10 uM; type: functional; conditions: read-out: Activity; method in brief: as §1
UACC-62 = experiment: Cytotoxicity against human UACC62 cells assessed as cell growth at 10 uM; type: functional; conditions: read-out: Activity
SW948 = experiment: Antiproliferative activity against human SW948 cells after 3 days by XTT assay; type: functional, cell-based; conditions: SW948, 72 h; method in brief: as §2
HCT-15 = experiment: Cytotoxicity against human HCT15 cells assessed as cell growth at 10 uM; type: functional; conditions: read-out: Activity; method in brief: as §1
UO-31 = experiment: Cytotoxicity against human UO31 cells assessed as cell growth at 10 uM; type: functional; conditions: read-out: Activity
SK-MEL-5 = experiment: Cytotoxicity against human SK-MEL-5 cells assessed as cell growth at 10 uM; type: functional; conditions: read-out: Activity; method in brief: as §1
RPMI-8226 = experiment: Cytotoxicity against human RPMI8226 cells assessed as cell growth at 10 uM; type: functional; conditions: read-out: Activity; method in brief: as §1
MOLT-4 = experiment: Cytotoxicity against human MOLT4 cells assessed as cell growth at 10 uM; type: functional; conditions: read-out: Activity; method in brief: as §1
U-251 = experiment: Cytotoxicity against human U251 cells assessed as cell growth at 10 uM; type: functional; conditions: read-out: Activity
SF-295 = experiment: Cytotoxicity against human SF295 cells assessed as cell growth at 10 uM; type: functional; conditions: read-out: Activity; method in brief: as §1
MCF7 = experiment: Cytotoxicity against human MCF7 cells assessed as cell growth at 10 uM; type: functional; conditions: read-out: Activity; method in brief: as §1
NCI-H522 = experiment: Cytotoxicity against human NCI-H522 cells assessed as cell growth at 10 uM; type: functional; conditions: read-out: Activity; method in brief: as §1
OVCAR-4 = experiment: Cytotoxicity against human OVCAR4 cells assessed as cell growth at 10 uM; type: functional; conditions: read-out: Activity; method in brief: as §1
NCI-H322M = experiment: Cytotoxicity against human NCI-H322M cells assessed as cell growth at 10 uM; type: functional; conditions: read-out: Activity; method in brief: as §1
CAKI-1 = experiment: Cytotoxicity against human Caki1 cells assessed as cell growth at 10 uM; type: functional; conditions: read-out: Activity; method in brief: as §1
A498 = experiment: Cytotoxicity against human A498 cells assessed as cell growth at 10 uM; type: functional; conditions: read-out: Activity; method in brief: as §1
SN12C = experiment: Cytotoxicity against human SN12C cells assessed as cell growth at 10 uM; type: functional; conditions: read-out: Activity; method in brief: as §1
SF-268 = experiment: Cytotoxicity against human SF268 cells assessed as cell growth at 10 uM; type: functional; conditions: read-out: Activity; method in brief: as §1
Malme-3M = experiment: Cytotoxicity against human MALME-3M cells assessed as cell growth at 10 uM; type: functional; conditions: read-out: Activity; method in brief: as §1
SK-OV-3 = experiment: Cytotoxicity against human SKOV3 cells assessed as cell growth at 10 uM; type: functional; conditions: read-out: Activity; method in brief: as §1

C=C(C)[C@@H]1CC[C@]2(C(O)=S)CC[C@]3(C)[C@H](CC[C@@H]4[C@@]5(C)CC[C@H](O)C(C)(C)[C@@H]5CC[C@]43C)[C@@H]12
growth at 10 µM (MDA-MB-468): 105% | growth at 10 µM [1]: 105% | growth at 10 µM (TK-10): 94.2% | growth at 10 µM (HOP-92): 158% | growth at 10 µM (SNB-75): 108% | growth at 10 µM (T47D): 98.5% | growth at 10 µM (COLO 205): 129% | growth at 10 µM (HCC 2998): 128% | growth at 10 µM (HT-29): 112% | IC50 (MDA-MB-231 [2]): > 25 µM | growth at 10 µM (HOP-62): 80% | growth at 10 µM (K562): 127% | growth at 10 µM (HL-60(TB)): 134% | growth at 10 µM (OVCAR-3): 94.9% | growth at 10 µM (SW-620): 92.2% | IC50 (HCT-116): > 25 µM | growth at 10 µM (EKVX): 103% | growth at 10 µM (OVCAR-8): 101% | growth at 10 µM (NCI-H23): 93.4% | growth at 10 µM (OVCAR-5): 119% | growth at 10 µM (BT-549): 94.8% | growth at 10 µM (M14): 96% | growth at 10 µM (SF-539): 111% | growth at 10 µM (MDA-MB-231 [3]): 114% | growth at 10 µM (KM12): 84.7% | growth at 10 µM (A549): 93% | growth at 10 µM (LOX IMVI): 101% | growth at 10 µM (DU-145): 130% | growth at 10 µM (NCI-H226): 108% | growth at 10 µM (NCI-H460): 109% | growth at 10 µM (SNB-19): 113% | growth at 10 µM (UACC-62): 96.8% | IC50 (SW948): > 25 µM | growth at 10 µM (HCT-15): 104% | growth at 10 µM (UO-31): 89.5% | growth at 10 µM (SK-MEL-5): 99.7% | growth at 10 µM (RPMI-8226): 113% | growth at 10 µM (MOLT-4): 131% | growth at 10 µM (U-251): 105% | growth at 10 µM (SF-295): 98.4% | growth at 10 µM (MCF7): 100% | growth at 10 µM (NCI-H522): 71.9% | growth at 10 µM (OVCAR-4): 112% | growth at 10 µM (NCI-H322M): 109% | growth at 10 µM (CAKI-1): 100% | growth at 10 µM (A498): 129% | growth at 10 µM (SN12C): 102% | growth at 10 µM (SF-268): 92.7% | growth at 10 µM (Malme-3M): 102% | growth at 10 µM (SK-OV-3): 113%
